Laboratory results published in the RNAGym collection of RNA variant scans (doi:10.1126/science.aae0568).
This sample holds only a part of the variants without activity.

B1: tRNA (parent)
chain: GUUCCGUUGGCGUAAUGGUAACGCGUCUCCCUCCUAAGGAGAAGACUGCGGGUUCGAGUCCCGUACGGAACG

Variants of: B1
Assay: yeast fitness relative to wild type (ratio to wild type); higher = fitter; tRNA-Arg(CCU), competitive growth, 37 C, YPD
Summary of the method: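 Changes in genotype frequencies gave Darwinian fitness relative to wild type. Frequencies were read by 100-nucleotide paired-end sequencing of gene amplicons before and after pooled Saccharomyces cerevisiae strains, carrying tRNA-Arg(CCU) gene variants at the native locus, were competed in YPD at 37°C for 24 hours in six replicates. A genotype was kept only with ≥ 100 starting reads, and estimates < 0.5 were set to 0.5.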

Variant | yeast fitness
GUCCCGUUGGCGUAAUGGUAGCGCGUCUCCCUCGUAAGGAGAAGACUGCGGGUUCGAGUCCCGUACGGCACG [U3C A21G C34G A69C] | ≤ 0.5
GUCCCGUUGGCGUAAUGGUAUCGCGUCUCCCUCCUAAGGAGAAGACUGCGGGUUCGAGUCCCGUACGGAACG [U3C A21U] | 0.642
GUCCCGUUGGCGUAAUGGUAUCGCGUCUCCCUCCUAGGGAGAAAACUGCGGGUUCGAGUCCCAUACGGAACG [U3C A21U A37G G44A G63A] | ≤ 0.5
GUCCCGUUGGCGUAAUGGUAUCGCGUCUCCCUCCUAAGGAGAAGACUGCGGGUUCGAGUCCCGUACGGUACG [U3C A21U A69U] | 0.537
GUCCCGUUGGCGUAAUGGUAUCGCGUCUCCCUCCUAAGGAGAAGACUGCGGGUUCGAGUCCCGUAGGGAACG [U3C A21U C66G] | ≤ 0.5
GUCCCGUUGGCGUAAUGGUAUCGCGUCUCCCUCCUAAGGAGAAGACUGCCGGUUCGAGUCCCGUUCGGAACG [U3C A21U G50C A65U] | ≤ 0.5
GUCCCGUUGGCGUAAUGGUAACGCGUCUCCCUCCUCAGGAGACGACUGCGGGUUCGAGUCCCGUACGGCACG [U3C A36C A43C A69C] | ≤ 0.5
GUCCCGUUGGCGUAAUGGUAACGCGUCUCCCUCCUGAGGAGAAGACUGCGGGUUCGAGUCCCGUACGGAACG [U3C A36G] | 0.91
GUCCCGUUGGCGUAAUGGUAACGCGUCUCCCUCCUUAGGAGAAGACUGCGGGUUCGAGUCCUGUACGGAACG [U3C A36U C62U] | 0.553
GUCCCGUUGGCGUAAUGGUAACGCGUCUCCCUCCUUAGAAGAAGACUGCGGAUUCGAGUCCCGUACGGAACG [U3C A36U G39A G52A] | ≤ 0.5
GUCCCGUUGGCGUAAUGGUAACGCGUCUCCCUCCUACGGAGAAGACUGCGGGUUCGGGUCCCGUACGCAACG [U3C A37C A57G G68C] | ≤ 0.5
GUCCCGUUGGCGUAAUGGUAACGCGUCUCCCUCCUACGGAGAAGACUGGGGGUUCGAGUCCCGUACGGAACG [U3C A37C C49G] | ≤ 0.5
GUCCCGUUGGCGUAAUGGUAACGCGUCUCCCUCCUAGGGAGAAGACUGCGGGUUCGAGUCCCGUACGGAACG [U3C A37G] | 0.784
GUCCCGUUGGCGUAAUGGUAACGCGUCUCCCUCCUAGGGAGCAGACUGCGGGUUCGAGUCCCGUCCGGCACG [U3C A37G A42C A65C A69C] | ≤ 0.5
GUCCCGUUGGCGUAAUGGUAACGCGUCUCCCUCCUAGGGAGAAGACUGCGGGUUCGAGUCCCGUACGGAUCG [U3C A37G A70U] | 0.568
GUCCCGUUGGCGUAAUGGUAACGCGUCUCCCUCCUAUGGAGAAGACUGCGGGUUCGAGUCCCGUACGGAACG [U3C A37U] | 0.806
GUCCCGUUGGCGUAAUGGUAACGCGUCUCCCUCCUAAGGGGAAGAAUGCGGGUUCGAGUCCCGUGCGGAACG [U3C A40G C46A A65G] | 0.763
GUCCCGUUGGCGUAAUGGUAACGCGUCUCCCUCCUAAGGGGAAGAAUGCGGGUUCGAGUCCCGUACGGCACG [U3C A40G C46A A69C] | 0.706
GUCCCGUUGGCGUAAUGGUAACGCGUCUCCCUCCUAAGGGGAAGAAUGCGGGUUCGAGUCCGGUACGGUACG [U3C A40G C46A C62G A69U] | ≤ 0.5

Variant | yeast fitness
GUCCCGUUGGCGUAAUGGUAACGCGUCUCCCUCCUAAGGUGAAGACUGCGGGUUCGAGUCCCGUACGGUACG [U3C A40U A69U] | 0.755
GUCCCGUUGGCGUAAUGGUAACGCGUCUCCCUCCUAAGGUGAAGACUGAGGGUUCGAGUCCCGUACGGAUCG [U3C A40U C49A A70U] | ≤ 0.5
GUCCCGUUGGCGUAAUGGUAACGCGUCUCCCUCCUAAGGUGAACACUGCGGGUUCGAGUCCCGUACGGAACG [U3C A40U G44C] | 0.625
GUCCCGUUGGCGUAAUGGUAACGCGUCUCCCUCCUAAGGAGACGACUGCGGGUUCGAGUCCCGUACGGCACG [U3C A43C A69C] | 0.762
GUCCCGUUGGCGUAAUGGUAACGCGUCUCCCUCCUAAGGAGAAGCGUGAGGGUUCGAGUCCCGUACGGUACG [U3C A45C C46G C49A A69U] | ≤ 0.5
GUCCCGUUGGCGUAAUGGUAACGCGUCUCCCUCCUAAGGAGAAGCCUACGGGUUCGAGUCCCGUACGGAACG [U3C A45C G48A] | 0.937
GUCCCGUUGGCGUAAUGGUAACGCGUCUCCCUCCUAAGGAGAAGCCUGCGGGUUCGAGUCCCGUACAGAACG [U3C A45C G67A] | ≤ 0.5
GUCCCGUUGGCGUAAUGGUAACGCGUCUCCCUCCUAAGGAGAAGGCUGCGGGUUCGAGUCCCGUACGGAACG [U3C A45G] | 0.903
GUCCCGUUGGCGUAAUGGUAACGCGUCUCCCUCCUAAGGAGAAGUCUGCGGGUUCGAGUCCCGCACGGAACG [U3C A45U U64C] | 0.709
GUCCCGUUGGCGUAAUGGUAACGCGUCUCCCUCCUAAGGAGAAGACUGCGGGUUCGGGUCCCGUACGGAACG [U3C A57G] | 0.714
GUCCCGUUGGCGUAAUGGUAACGCGUCUCCCUCCUAAGGAGAAGACUGCGGGUUCGAGUCCCGUGCGGAACG [U3C A65G] | 0.887
GUCCCGUUGGCGUAAUGGUAACGCGUCUCCCUCCUAAGGAGAAGACUGCGGGUUCGAGUCCCGUACGGAUCG [U3C A70U] | 1.01
GUCACGUUGGCGUAAUGGUAACGCGUCUCCCUCCUAAGGAGAAGACUGCGGGUUCGAGUCCCGUCCGGAACG [U3C C4A A65C] | 0.62
GUCACGUUGGCGUAAUAGUAACGCGUCUCCCUCCUAAGGAAAAGACUGCGGGUUCGAGUCCCGUAUGGAACG [U3C C4A G17A G41A C66U] | ≤ 0.5
GUCGCGUUGGCGUAUUGGUAACGCGUCUCCCUACUAAGGAGAAGACUGCGGCUUCGAGUCCCGUACGGAACG [U3C C4G A15U C33A G52C] | ≤ 0.5
GUCGCGUUGGCGUAAUGGUAACGCGUCUCCCUCCUAAGGAGGAGACUGCGGGUUCGAGUCCCGUACGGAACG [U3C C4G A42G] | 0.57
GUCGCGUUGGCGUAAUGGUAACGCGUCUCCCUCCUAAGGAGGAGUCUGCGGGUUCGAGUCCCGUAUGGAACG [U3C C4G A42G A45U C66U] | 0.53
GUCGCGUUGGCCUAAUGGUAACGCGUCUCCCUCCUAAGGAGAAGACUGCGGGUUCGAGUCCCGUACGGAACG [U3C C4G G12C] | 0.687
GUCGCGUGGGCGUAAUGGUAACGCGUCUCCCUCCUAAGGAGGAGACUGCGGGUUCGAGUCCGGUCCGGAACG [U3C C4G U8G A42G C62G A65C] | ≤ 0.5
